This is an account of results in ChEMBL document CHEMBL4613249, “Serendipitous Discovery of Leucine and Methionine Depletion Agents during the Search for Polyamine Transport Inhibitors” (J Med Chem, 2020).

The source made the active and inactive calls.

Data set [1] addresses Large neutral amino acids transporter small subunit 1 (Homo sapiens) (UniProt Q01650). Kind of data set: Induction of LAT1-mediated polyamine efflux in aminoguanidine pretreated human L3.6PL cells assessed as reduction in cell viability up to 15 uM by MTS assay. It counts as cell-based. The note with it: TDE = time-dependent effect.
For data set [2], the system named is L3.6pl. The data set is described as follows: Effect on polyamine level in human L3.6PL cells assessed as leucine level per mg protein in supernatant at 2 uM measured after 72 hrs in presence of amine oxidase suppressor aminoguanidine by LCMS analysis (reference value: 18009 +/- 9061 pmol/mg). It counts as functional.
In data set [3] the test system is L3.6pl. The data set is described as follows: Effect on polyamine level in human L3.6PL cells assessed as decrease in intracellular spermine level at 2 to 7 uM measured after 72 hrs in presence of amine oxidase suppressor aminoguanidine by LCMS analysis. It counts as functional, cell-based. The settings on record: in the assay text read “by N-dansylation and HPLC analysis” for “by LCMS analysis”. Put shortly: (§1)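 L3.6pl cells, 50,000 cells/mL in 10 mL per Petri dish with 1 mM aminoguanidine, plated overnight. Dosed with compound at 2, 5 or 7 μM from PBS stocks, then 72 h at 37°C. Intracellular polyamines measured by N-dansylation and HPLC, in duplicate, as nmol/mg protein against a parallel untreated control.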

Data set [4] deals with L3.6pl. Kind of data set: Effect on polyamine level in human L3.6PL cells assessed as putrescine level per mg protein in supernatant at 5 uM measured after 72 hrs in presence of amine oxidase suppressor aminoguanidine by LCMS analysis (reference value: 977 +/- 522 pmol/mg). It counts as functional.
Data set [5] relates to L3.6pl. The data set is described as follows: Effect on polyamine level in human L3.6PL cells assessed as spermidine level per mg protein in supernatant at 5 uM measured after 72 hrs in presence of amine oxidase suppressor aminoguanidine by LCMS analysis (reference value: 339 pmol/mg). In kind it is functional.
Data set [6] has as its system L3.6pl. Kind of data set: Cytotoxicity against human L3.6PL cells assessed as reduction in cell viability at 1 uM measured after 72 hrs by MTS assay. It counts as cell-based. The method in brief:
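L3.6pl cells given compound at increasing concentrations, alone or with Ant-44 fixed at 2 μM, for 72 h at 37°C. % cell growth by MTS against an untreated control run in parallel, in triplicate.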
A general note: Formazan colour is commonly taken as a measure of viable cells.

Data set [7] concerns L3.6pl. Kind of data set: Effect on polyamine level in human L3.6PL cells assessed as decrease in intracellular spermidine level at 2 to 7 uM measured after 72 hrs in presence of amine oxidase suppressor aminoguanidine by LCMS analysis. In kind it is functional, cell-based. The note with it: in the assay text read “by N-dansylation and HPLC analysis” for “by LCMS analysis”. Put shortly:
as §1

Data set [8] deals with CHO-K1. The data set is described as follows: Potentiation of 0.5 uM N-(anthracenylmethyl) homospermidine-induced toxicity in CHOK1 cells assessed as increase in Ant-44-induced reduction in cell growth at 5 uM measured after 48 hrs in presence of amine oxidase suppressor aminoguanidine by microscopy analysis. In kind it is functional, cell-based. The settings on record: Cricetulus griseus. The method in brief: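 CHO K1 cells treated 48 h at 37°C with Ant-44 (0.5 μM) plus 5 μM compound, after 1 mM aminoguanidine pretreatment, were examined by microscope for cell number and shape versus untreated control cells.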

In data set [9] the test system is L3.6pl. The data set is described as follows: Effect on polyamine level in human L3.6PL cells assessed as spermine level per mg protein in supernatant at 5 uM measured after 72 hrs in presence of amine oxidase suppressor aminoguanidine by LCMS analysis (reference value: 6152 +/- 5596 pmol/mg). In kind it is functional.
Data set [10] relates to CHO-K1. Kind of data set: Potentiation of 0.5 uM N-(anthracenylmethyl) homospermidine-induced toxicity in CHOK1 cells assessed as increase in Ant-44-induced reduction in cell growth measured after 48 hrs in presence of amine oxidase suppressor aminoguanidine by MTS assay. It counts as functional, cell-based. The settings on record: Cricetulus griseus. Put shortly:
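CHO K1 cells were pretreated 24 h with 1 mM aminoguanidine, then given fixed Ant-44 (0.5 μM) plus increasing compound (up to 5 μM) for 48 h at 37°C. MTS growth was read, with EC50 defined as the dose halving growth relative to Ant-44 alone. Runs were done twice in triplicate, with SD.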

In data set [11] the test system is CHO-K1. The data set is described as follows: Cytotoxicity against CHOK1 cells assessed as reduction in cell viability after 48 hrs by MTS assay. In kind it is cell-based. The settings on record: Cricetulus griseus, CHO-K1, 48 h. Put shortly: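 Cells in RPMI 1640 with 10% FBS, 1% penicillin/streptomycin, 37°C, 5% CO2, with aminoguanidine (1 mM for CHO K1 and CHO-MG, 250 μM for L3.6pl). Plated overnight at 1000 cells/well (CHO lines) or 500 cells/well (L3.6pl). Compound in PBS added, 48 h exposure. Growth read as MTS formazan absorbance at 490 nm. IC50 is the dose giving 50% relative growth versus untreated control. Run twice in triplicate.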

Data set [12] has as its system CHO-K1. Kind of data set: Induction of polyamine efflux in aminoguanidine pretreated CHOK1 cells assessed as reduction in cell viability measured after 72 hrs in presence of spermidine by MTS assay. In kind it is ADME, cell-based, Cricetulus griseus. The settings on record: chinese hamster, cho-k1, 72 h.
Data set [13] concerns L3.6pl. Kind of data set: Effect on polyamine level in human L3.6PL cells assessed as decrease in intracellular spermidine level at 7 uM measured after 72 hrs in presence of amine oxidase suppressor aminoguanidine […] relative to control. In kind it is functional. Also noted: scale not given: the % may be the effect or the level left.
Data set [14] has as its target Large neutral amino acids transporter small subunit 1 (Homo sapiens) (UniProt Q01650). Kind of data set: Inhibition of LAT1-mediated [3H]-leucine uptake in human L3.6PL cells measured after 2 mins by scintillation counting analysis. It counts as cell-based.
Data set [15] has as its system L3.6pl. Kind of data set: Effect on polyamine level in human L3.6PL cells assessed as phenylalanine level per mg protein in supernatant at 5 uM measured after 72 hrs in presence of amine oxidase suppressor aminoguanidine by LCMS analysis (reference value: 14299 +/- 7194 pmol/mg). It counts as functional.
Data set [16] deals with L3.6pl. The data set is described as follows: Effect on polyamine level in human L3.6PL cells assessed as spermidine level per mg protein in supernatant at 2 uM measured after 72 hrs in presence of amine oxidase suppressor aminoguanidine by LCMS analysis (reference value: 339 pmol/mg). It counts as functional.
Data set [17] relates to CHO-K1. Kind of data set: Inhibition of polyamine transporter in CHOK1 cells assessed as rescue of 2.4 uM N-(anthracenylmethyl) homospermidine-induced toxicity by measuring cell growth at 7 uM measured after 48 hrs in presence of amine oxidase suppressor aminoguanidine by MTS assay (reference value: 23%). Further details: scale not given: the % may be the effect or the level left. In kind it is cell-based. The note with it: Cricetulus griseus. Put shortly: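 CHO K1 cells (1000 cells/well, aminoguanidine 1 mM preincubation) were given a toxic Ant-44 dose (2.4 μM) with candidate compound at 5 or 7 μM. Cells were incubated 48 h at 37°C, and relative growth versus untreated control was read by MTS.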

The subject of data set [18] is L3.6pl. The data set is described as follows: Effect on polyamine level in human L3.6PL cells assessed as decrease in intracellular spermidine level at 1 uM measured after 72 hrs in presence of amine oxidase suppressor aminoguanidine and Ant-44 by LCMS analysis. In kind it is functional, cell-based. The method in brief: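 L3.6pl cells dosed with Ant-44 fixed at 2 μM plus increasing compound for 72 h at 37°C. Intracellular polyamines and Ant-44 given as nmol/mg protein, in duplicate, with a parallel untreated control.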

Data set [19] has as its target Large neutral amino acids transporter small subunit 1 (Homo sapiens) (UniProt Q01650). The data set is described as follows: Inhibition of LAT1-mediated [3H]-leucine uptake in human L3.6PL cells at 2 to 20 uM and 37 degree C measured after 2 mins by scintillation counter method. It counts as cell-based.
The subject of data set [20] is L3.6pl. Kind of data set: Effect on polyamine level in human L3.6PL cells assessed as arginine level per mg protein in supernatant at 5 uM measured after 72 hrs in presence of amine oxidase suppressor aminoguanidine by LCMS analysis (reference value: 22121 +/- 10585 pmol/mg). It counts as functional.

Large neutral amino acids transporter small subunit 1 (Homo sapiens), sequence (Q01650 whole entry): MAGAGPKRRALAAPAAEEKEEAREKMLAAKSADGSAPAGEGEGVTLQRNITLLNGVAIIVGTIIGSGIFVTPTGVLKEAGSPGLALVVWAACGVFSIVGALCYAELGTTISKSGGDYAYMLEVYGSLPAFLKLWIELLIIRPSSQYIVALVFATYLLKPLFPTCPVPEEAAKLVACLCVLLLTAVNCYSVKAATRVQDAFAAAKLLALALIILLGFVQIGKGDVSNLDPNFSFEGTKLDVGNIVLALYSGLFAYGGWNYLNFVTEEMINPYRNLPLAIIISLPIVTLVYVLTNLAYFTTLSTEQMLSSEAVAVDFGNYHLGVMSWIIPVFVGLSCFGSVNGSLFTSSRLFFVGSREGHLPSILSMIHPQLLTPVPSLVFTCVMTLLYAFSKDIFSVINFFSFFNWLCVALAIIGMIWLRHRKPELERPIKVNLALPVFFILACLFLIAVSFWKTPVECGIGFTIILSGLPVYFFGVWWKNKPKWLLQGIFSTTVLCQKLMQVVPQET

On to `CC(C)CCN1CCN([C@@H](CNCc2ccccc2)CC2CCCCC2)C[C@@H]1CC(C)C`, for which the Activity entry in data set [1] is “Tde”; in the data set with L3.6pl [2] it was 15055 pmol/mg; with L3.6pl [4], 2224 pmol/mg; with L3.6pl [5], 167 pmol/mg; in the data set with L3.6pl [6], “Non-Toxic”; with L3.6pl [9], 2690 pmol/mg. Also, the Activity result in the data set on CHO-K1 [10] was “Dose-dependent effect”; in the data set on CHO-K1 [12] it was “Active”; in the data set with L3.6pl [13], 50%; with L3.6pl [15], 160462 pmol/mg; in the data set on L3.6pl [16] it was 131 pmol/mg; in the data set with CHO-K1 [17] it was 3%. Further, the Activity in the data set with L3.6pl [20] came to 43243 pmol/mg. Also, the outcome in the data set on L3.6pl [3], in the data set on L3.6pl [7], with CHO-K1 [8] and in the data set on L3.6pl [18] was Active. The EC50 in the data set with CHO-K1 [10] (CHO-K1, 48 h) worked out at 0.06 µM. For the same compound, in the data set on CHO-K1 [11], the IC50 is 8 µM. The inhibition result in data set [14] and in data set [19] was “inactive” each time.

As a reminder, the EC50 is the midpoint of the concentration-response curve. As a reminder, the IC50 is the concentration at which inhibition is half-maximal.
